Measurements reported in ChEMBL document CHEMBL4257585, “Structure-Activity Relationships of Photoswitchable Diarylethene-Based β-Hairpin Peptides as Membranolytic Antimicrobial and Anticancer Agents” (J Med Chem, 2018).
Converted amounts (≈) assume the structure as drawn.

Columns and labels:
[1] = Selective ratio of HC50 for human RBC to IC50 for human HeLa cells; format: toxicity; settings: human red blood cells versus HeLa cells
Summary of the method: (§1)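 Ratio of HC50 (RBC) to HeLa IC50 or to MIC against B. subtilis or E. coli; values measured in mg/mL and recalculated to μM, 2-fold dilution without curve fitting, accuracy within a factor of 2.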

[2] = Therapeutic index, ratio of HC50 for human RBC to MIC for Bacillus subtilis DSM 347; format: toxicity; settings: human red blood cells versus Bacillus subtilis DSM 347; summary of the method: as §1
Escherichia coli = experiment: Antimicrobial activity against Escherichia coli DSM 1103 after 22 hrs by resazurin dye based spectrophotometry; format: functional; settings: DSM 1103, 22 h
Summary of the method: (§2)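 2-fold broth microdilution in Mueller–Hinton medium; peptide stocks 1024 μg/mL in 50% ethanol. Exponential-phase cultures diluted to OD550 0.2, then 1:100 (B. subtilis) or 1:1000 (E. coli), giving 5 × 10^5 CFU/mL per well. Incubated 22 h, 37 °C, static; then resazurin (0.2 mg/mL solution) added for 2 h at 37 °C, read visually and spectrophotometrically. Tested in both photoforms.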

HeLa = experiment: Cytotoxicity against human HeLa cells assessed as reduction in cell viability after 24 hrs by MTT assay; format: functional, cell-based
Summary of the method: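 HeLa cells seeded at about 5 × 10^4 cells/mL in DMEM with 10% FBS, 2 mM glutamine, gentamicin; 24 h adaptation (37 °C, 5% CO2), then 24 h peptide exposure. MTT 4 h, formazan in DMSO read at 570 nm. 2-fold series 256–0.5 (open) or 512–1 μg/mL (closed), four repetitions; IC50 extrapolated from killing curves. Closed form handled in dim light.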

[3] = Hemolytic activity against human RBC assessed as hemolysis after 30 mins by colorimetric method; format: ADME, cell-based, Erythrocyte; settings: human red blood cells (erythrocytes)
Summary of the method: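 Human erythrocytes washed twice in isotonic 172 mM Tris-HCl, pH 7.6; peptides dissolved in DMSO, diluted in buffer, two independent 10-step 2-fold series from 256 or 192 μg/mL. HC50 extrapolated as 50% hemolysis concentration.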

Bacillus subtilis = experiment: Antimicrobial activity against Bacillus subtilis DSM 347 after 22 hrs by resazurin dye based spectrophotometry; format: functional; settings: DSM 347, 22 h; summary of the method: as §2
[4] = Therapeutic index, ratio of HC50 for human RBC to MIC for Escherichia coli DSM 1103; format: toxicity; settings: human red blood cells versus Escherichia coli DSM 1103; summary of the method: as §1

Structure (SMILES)	selectivity ratio [1]	selectivity ratio [2]	MIC (Escherichia coli) [µM]	IC50 (HeLa) [µM]	HC50 at 0.5 h [3] [µM]	MIC (Bacillus subtilis) [µM]	selectivity ratio [4]
CC(C)C[C@@H]1NC(=O)[C@H](CCCNC(=N)N)NC(=O)[C@H](C(C)C)NC(=O)C2=CC3=C4CCCC4=C4C=C(S[C@]4(C)[C@@]3(C)S2)C(=O)[C@H]2CCCN2C(=O)[C@H](CC(C)C)NC(=O)[C@H](CCCNC(=N)N)NC(=O)[C@H](C(C)C)NC(=O)[C@@H]2CCCN2C(=O)[C@@H](Cc2ccccc2)NC1=O	0.3	1.7	94 (≈ 128 µg/mL)	35	10	6 (≈ 8.19 µg/mL)	0.1
Cc1sc2cc1C1=C(CCC1)c1cc(sc1C)C(=O)[C@H]1CCCN1C(=O)[C@H](C(C)C)NC(=O)[C@H](CCCN)NC(=O)[C@H](C(C)C)NC(=O)[C@@H]1CCCN1C(=O)[C@@H](Cc1ccccc1)NC(=O)[C@H](C(C)C)NC(=O)[C@H](CCCN)NC(=O)[C@H](CC(=O)NC(C)C)NC2=O	2.3	51	98 (≈ 128 µg/mL)	66	153	3 (≈ 3.93 µg/mL)	1.6
CC(C)C(=O)NCC[C@@H]1NC(=O)C2=CC3=C4CCCC4=C4C=C(S[C@]4(C)[C@@]3(C)S2)C(=O)[C@H]2CCCN2C(=O)[C@H](C(C)C)NC(=O)[C@H](CCCN)NC(=O)[C@H](C(C)C)NC(=O)[C@@H]2CCCN2C(=O)[C@@H](Cc2ccccc2)NC(=O)[C@H](C(C)C)NC(=O)[C@H](CCCN)NC1=O	2	8.1	194 (≈ 257 µg/mL)	194	387	48 (≈ 63.5 µg/mL)	2
CC[C@H](C)[C@@H]1NC(=O)C2=CC3=C4CCCC4=C4C=C(S[C@]4(C)[C@@]3(C)S2)C(=O)[C@H]2CCCN2C(=O)[C@H](CC(C)C)NC(=O)[C@H](CCCN)NC(=O)[C@H]([C@@H](C)CC)NC(=O)[C@@H]2CCCN2C(=O)[C@H]2CCCN2C(=O)[C@H](CC(C)C)NC(=O)[C@H](CCCN)NC1=O	1.9	20	203 (≈ 256 µg/mL)	64	120	6 (≈ 7.55 µg/mL)	0.6
Cc1sc2cc1C1=C(CCC1)c1cc(sc1C)C(=O)[C@H]1CCCN1C(=O)[C@H]([C@@H](C)O)NC(=O)[C@H](C13CC4CC(CC(C4)C1)C3)NC(=O)[C@H](CCCN)NC(=O)[C@@H]1CCCN1C(=O)[C@@H](Cc1ccccc1)NC(=O)[C@H](CCCN)NC(=O)[C@H](C13CC4CC(CC(C4)C1)C3)NC(=O)[C@H](CCCN)NC2=O	0.4	2	25 (≈ 36.3 µg/mL)	9	4	2 (≈ 2.91 µg/mL)	0.2
CC(C)[C@@H]1NC(=O)C2=CC3=C4CCCC4=C4C=C(S[C@]4(C)[C@@]3(C)S2)C(=O)[C@H]2CCCN2C(=O)[C@H](C(C)C)NC(=O)[C@H](CCCN)N(C)C(=O)[C@H](C(C)C)NC(=O)[C@@H]2CCCN2C(=O)[C@@H](Cc2ccccc2)N(C)C(=O)[C@H](C(C)C)NC(=O)[C@H](CCCN)NC1=O	1.9	32	200 (≈ 256 µg/mL)	100	192	6 (≈ 7.68 µg/mL)	1
CC(C)NC(=O)C[C@@H]1NC(=O)C2=CC3=C4CCCC4=C4C=C(S[C@]4(C)[C@@]3(C)S2)C(=O)[C@H]2CCCN2C(=O)[C@H](C(C)C)NC(=O)[C@H](CCCN)NC(=O)[C@H](C(C)C)NC(=O)[C@@H]2CCCN2C(=O)[C@@H](Cc2ccccc2)NC(=O)[C@H](C(C)C)NC(=O)[C@H](CCCN)NC1=O	2	7.8	196 (≈ 257 µg/mL)	196	391	49 (≈ 64.2 µg/mL)	2
Cc1sc2cc1C1=C(CCC1)c1cc(sc1C)C(=O)[C@H]1CCCN1C(=O)[C@H](C(C)C)NC(=O)[C@H](CCCN)N(C)C(=O)[C@H](C(C)C)NC(=O)[C@@H]1CCCN1C(=O)[C@@H](Cc1ccccc1)N(C)C(=O)[C@H](C(C)C)NC(=O)[C@H](CCCN)NC(=O)[C@H](C(C)C)NC2=O	2.4	29.5	100 (≈ 128 µg/mL)	25	59	2 (≈ 2.56 µg/mL)	0.6
Cc1sc2cc1C1=C(CCC1)c1cc(sc1C)C(=O)[C@H]1CCCN1C(=O)[C@H](CC(C)C)NC(=O)[C@H](CCCNC(=N)N)NC(=O)[C@H](C(C)C)NC(=O)[C@@H]1CCCN1C(=O)[C@@H](Cc1ccccc1)NC(=O)[C@H](CC(C)C)NC(=O)[C@H](CCCNC(=N)N)NC(=O)[C@H](C(C)C)NC2=O	0.5	0.7	35 (≈ 47.8 µg/mL)	4	2	3 (≈ 4.09 µg/mL)	0.1
CC(C)[C@@H]1NC(=O)C2=CC3=C4CCCC4=C4C=C(S[C@]4(C)[C@@]3(C)S2)C(=O)[C@H]2CCCN2C(=O)[C@H]([C@@H](C)O)NC(=O)[C@H](CCCN)NC(=O)[C@H](C(C)C)NC(=O)[C@@H]2CCCN2C(=O)[C@@H](Cc2ccccc2)NC(=O)[C@H](C(C)C)NC(=O)[C@H](CCCN)NC1=O	2.7	8	204 (≈ 256 µg/mL)	153	408	51 (≈ 64 µg/mL)	2
CC[C@H](C)[C@@H]1NC(=O)c2cc(c(C)s2)C2=C(CCC2)c2cc(sc2C)C(=O)[C@H]2CCCN2C(=O)[C@H](CC(C)C)NC(=O)[C@H](CCCN)NC(=O)[C@H]([C@@H](C)CC)NC(=O)[C@@H]2CCCN2C(=O)[C@H]2CCCN2C(=O)[C@H](CC(C)C)NC(=O)[C@H](CCCN)NC1=O	1.3	4	51 (≈ 64.2 µg/mL)	6	8	2 (≈ 2.52 µg/mL)	0.2
C[C@]12SC3=CC1=C1CCCC1=C1C=C(S[C@@]12C)C(=O)[C@H]1CCCN1C(=O)[C@H](CCCCN)NC(=O)[C@H](C12CC4CC(CC(C4)C1)C2)NC(=O)[C@H](CCCN)NC(=O)[C@@H]1CCCN1C(=O)[C@@H](Cc1ccccc1)NC(=O)[C@H](CCCN)NC(=O)[C@H](C12CC4CC(CC(C4)C1)C2)NC(=O)[C@H](CCCN)NC3=O	0.1	0.3	8 (≈ 11.8 µg/mL)	11	1	3 (≈ 4.44 µg/mL)	0.1
CC(C)[C@@H]1NC(=O)C2=CC3=C4CCCC4=C4C=C(S[C@]4(C)[C@@]3(C)S2)C(=O)[C@H]2CCCN2C(=O)[C@H](Cc2ccc(O)cc2)NC(=O)[C@H](CCCN)NC(=O)[C@H](C(C)C)NC(=O)[C@@H]2CCCN2C(=O)[C@@H](Cc2ccccc2)NC(=O)[C@H](Cc2ccc(O)cc2)NC(=O)[C@H](CCCN)NC1=O	0.1	3.7	92 (≈ 127 µg/mL)	137	11	3 (≈ 4.14 µg/mL)	0.1
C[C@@H](O)[C@@H]1NC(=O)[C@H](C23CC4CC(CC(C4)C2)C3)NC(=O)[C@H](CCCN)NC(=O)[C@@H]2CCCN2C(=O)[C@@H](Cc2ccccc2)NC(=O)[C@H](CCCN)NC(=O)[C@H](C23CC4CC(CC(C4)C2)C3)NC(=O)[C@H](CCCN)NC(=O)C2=CC3=C4CCCC4=C4C=C(S[C@]4(C)[C@@]3(C)S2)C(=O)[C@H]2CCCN2C1=O	1.2	6.5	13 (≈ 18.9 µg/mL)	11	13	2 (≈ 2.91 µg/mL)	0.1
CC[C@H](C)[C@@H]1NC(=O)C2=CC3=C4CCCC4=C4C=C(S[C@]4(C)[C@@]3(C)S2)C(=O)[C@H]2CCCN2C(=O)[C@H]([C@@H](C)CC)NC(=O)[C@H](CCCN)NC(=O)[C@H](CC(C)C)NC(=O)[C@H](CC(C)C)N(C)C(=O)[C@@H](Cc2ccccc2)NC(=O)[C@H]([C@@H](C)CC)NC(=O)[C@H](CCCN)NC1=O	1.1	9	191 (≈ 256 µg/mL)	25	27	3 (≈ 4.02 µg/mL)	0.1
Cc1sc2cc1C1=C(CCC1)c1cc(sc1C)C(=O)[C@H]1CCCN1C(=O)[C@H](C(C)C)NC(=O)[C@H](CCCN)NC(=O)[C@H](C(C)C)NC(=O)[C@@H]1CCCN1C(=O)[C@@H](Cc1ccccc1)NC(=O)[C@H](C(C)C)NC(=O)[C@H](CCCN)NC(=O)[C@H](CCNC(=O)C(C)C)NC2=O	4.7	56.7	97 (≈ 128 µg/mL)	36	170	3 (≈ 3.97 µg/mL)	1.8
Cc1sc2cc1C1=C(CCC1)c1cc(sc1C)C(=O)[C@H]1CCCN1C(=O)[C@H](CCCCN)NC(=O)[C@H](C13CC4CC(CC(C4)C1)C3)NC(=O)[C@H](CCCN)NC(=O)[C@@H]1CCCN1C(=O)[C@@H](Cc1ccccc1)NC(=O)[C@H](CCCN)NC(=O)[C@H](C13CC4CC(CC(C4)C1)C3)NC(=O)[C@H](CCCN)NC2=O	0.1	0.3	16 (≈ 23.7 µg/mL)	11	1	3 (≈ 4.44 µg/mL)	0.1
